Assays:
Format in all cases: functional
[1] = Growth inhibition of human HCT116 cells after 48 hrs by sulforhodamine B assay; conditions: HCT-116, 48 h
In short: (§1)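 NCI-60 panel screen by SRB assay (Rubinstein method). Percentage growth taken from optical density of SRB colour, read before and 48 hrs after exposure to compound or vehicle control. All analogues first screened at 10^-5 M. Analogues giving 60% growth inhibition at that level in at least eight lines then went to a five-concentration dose-response study.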

[2] = Growth inhibition of human RPMI8226 cells after 48 hrs by sulforhodamine B assay; conditions: RPMI-8226, 48 h; in short: as §1
U-251 = assay: Growth inhibition of human U251 cells after 48 hrs by sulforhodamine B assay; conditions: U-251, 48 h; in short: as §1
[3] = Growth inhibition of human HOP92 cells after 48 hrs by sulforhodamine B assay; conditions: HOP-92, 48 h; in short: as §1
[4] = Growth inhibition of human HCC2998 cells after 48 hrs by sulforhodamine B assay; conditions: HCC 2998, 48 h; in short: as §1
[5] = Growth inhibition of human SNB75 cells after 48 hrs by sulforhodamine B assay; conditions: SNB-75, 48 h; in short: as §1
MCF7 = assay: Growth inhibition of human MCF7 cells after 48 hrs by sulforhodamine B assay; conditions: MCF7, 48 h; in short: as §1
A549 = assay: Growth inhibition of human A549/ATCC cells after 48 hrs by sulforhodamine B assay; conditions: A549, 48 h; in short: as §1
[6] = Growth inhibition of human HOP62 cells after 48 hrs by sulforhodamine B assay; conditions: HOP-62, 48 h; in short: as §1
[7] = Growth inhibition of human PC3 cells after 48 hrs by sulforhodamine B assay; conditions: PC-3, 48 h; in short: as §1
MDA-MB-435 = assay: Growth inhibition of human MDA-MB-435 cells after 48 hrs by sulforhodamine B assay; conditions: MDA-MB-435, 48 h
In short: (§2)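 NCI-60 sulforhodamine B screen. Compounds were first tested at a single dose of 10⁻⁵ M; hits, defined as ≥60% growth inhibition in at least eight lines, went on to a five-concentration dose–response. SRB optical density was read before and 48 h after exposure to compound or vehicle. Percentage growth was calculated from OD.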

[8] = Growth inhibition of human HL-60(TB) cells after 48 hrs by sulforhodamine B assay; conditions: HL-60, 48 h; in short: as §1
MDA-MB-468 = assay: Growth inhibition of human MDA-MB-468 cells after 48 hrs by sulforhodamine B assay; conditions: MDA-MB-468, 48 h; in short: as §1
786-0 = assay: Growth inhibition of human 786-0 cells after 48 hrs by sulforhodamine B assay; conditions: 786-0, 48 h; in short: as §1
[9] = Growth inhibition of human IGROV1 cells after 48 hrs by sulforhodamine B assay; conditions: IGROV-1, 48 h; in short: as §1
[10] = Growth inhibition of human LOXIMVI cells after 48 hrs by sulforhodamine B assay; conditions: LOX IMVI; in short: as §1
[11] = Growth inhibition of human NCI-ADR-RES cells after 48 hrs by sulforhodamine B assay; in short: as §1
MDA-MB-231 = assay: Growth inhibition of human MDA-MB-231 cells after 48 hrs by sulforhodamine B assay; conditions: MDA-MB-231, 48 h; in short: as §1
[12] = Growth inhibition of human HCT15 cells after 48 hrs by sulforhodamine B assay; conditions: HCT-15, 48 h; in short: as §1
CAKI-1 = assay: Growth inhibition of human CAKI-1 cells after 48 hrs by sulforhodamine B assay; conditions: CAKI-1, 48 h; in short: as §1
[13] = Growth inhibition of human SF268 cells after 48 hrs by sulforhodamine B assay; conditions: SF-268, 48 h; in short: as §1
SR = assay: Growth inhibition of human SR cells after 48 hrs by sulforhodamine B assay; in short: as §1
CCRF-CEM = assay: Growth inhibition of human CCRF-CEM cells after 48 hrs by sulforhodamine B assay; in short: as §1
SK-MEL-2 = assay: Growth inhibition of human SK-MEL-2 cells after 48 hrs by sulforhodamine B assay; conditions: SK-MEL-2, 48 h; in short: as §1
HT-29 = assay: Growth inhibition of human HT-29 cells after 48 hrs by sulforhodamine B assay; conditions: HT-29, 48 h; in short: as §1
KM12 = assay: Growth inhibition of human KM12 cells after 48 hrs by sulforhodamine B assay; conditions: KM12, 48 h; in short: as §1
NCI-H460 = assay: Growth inhibition of human NCI-H460 cells after 48 hrs by sulforhodamine B assay; conditions: NCI-H460, 48 h; in short: as §1
[14] = Growth inhibition of human SF295 cells after 48 hrs by sulforhodamine B assay; conditions: SF-295, 48 h; in short: as §1
ACHN = assay: Growth inhibition of human ACHN cells after 48 hrs by sulforhodamine B assay; in short: as §1
[15] = Growth inhibition of human MOLT4 cells after 48 hrs by sulforhodamine B assay; conditions: MOLT-4, 48 h; in short: as §1
A498 = assay: Growth inhibition of human A498 cells after 48 hrs by sulforhodamine B assay; conditions: A498, 48 h; in short: as §2
K562 = assay: Growth inhibition of human K562 cells after 48 hrs by sulforhodamine B assay; conditions: K562, 48 h; in short: as §1
[16] = Growth inhibition of human SW620 cells after 48 hrs by sulforhodamine B assay; conditions: SW-620, 48 h; in short: as §1
NCI-H23 = assay: Growth inhibition of human NCI-H23 cells after 48 hrs by sulforhodamine B assay; conditions: NCI-H23, 48 h; in short: as §1
[17] = Growth inhibition of human UO31 cells after 48 hrs by sulforhodamine B assay; conditions: UO-31, 48 h; in short: as §1
[18] = Growth inhibition of human COLO205 cells after 48 hrs by sulforhodamine B assay; conditions: COLO 205, 48 h; in short: as §1
[19] = Growth inhibition of human OVCAR3 cells after 48 hrs by sulforhodamine B assay; conditions: OVCAR-3, 48 h; in short: as §2
[20] = read-out: LD50 (the source's name)

`COc1cc(-c2n[nH]nc2-c2ccc3ccccc3n2)cc(OC)c1OC` showed a GI50 [1] of 40 nM, a CC50 [1, 20] greater than 100000 nM and a GI50 [2] of 37 nM. For the same compound, the CC50 [2, 20] was greater than 100000 nM, the GI50 (U-251) was 37 nM and the CC50 (U-251; [20]) was greater than 100000 nM. For the same compound, the GI50 [3] was 99 nM, the CC50 [3, 20] was greater than 100000 nM and the GI50 [4] was 230 nM. The CC50 [4, 20] was greater than 100000 nM, the GI50 [5] was 16 nM and the CC50 [5, 20] was greater than 100000 nM. The GI50 (MCF7) was 27 nM, the CC50 (MCF7; [20]) was greater than 100000 nM and the GI50 (A549) was 54 nM. For the same compound, the CC50 (A549; [20]) was greater than 100000 nM, the GI50 [6] was 47 nM and the LC50 (concentration killing 50% of cells) ([6]; read-out: LD50) was greater than 100000 nM. It also gave a GI50 [7] of 46 nM, a CC50 [7, 20] greater than 100000 nM and a GI50 (MDA-MB-435) of less than 10 nM. For the same compound, the LC50 (concentration killing 50% of cells) (MDA-MB-435; read-out: LD50) was greater than 100000 nM, the GI50 [8] was 30 nM and the CC50 [8, 20] was greater than 100000 nM. It also gave a GI50 (MDA-MB-468) of 35 nM, a CC50 (MDA-MB-468; [20]) greater than 100000 nM and a GI50 (786-0) of 43 nM. For the same compound, the LC50 (concentration killing 50% of cells) (786-0; read-out: LD50) was greater than 100000 nM, the GI50 [9] was 65 nM and the CC50 [9, 20] was greater than 100000 nM. For the same compound, the GI50 [10] was 65 nM, the CC50 [10, 20] was greater than 100000 nM and the GI50 [11] was 23 nM. It also gave a CC50 [11, 20] greater than 100000 nM, a GI50 (MDA-MB-231) of 94 nM and a CC50 (MDA-MB-231; [20]) greater than 100000 nM. The GI50 [12] was 37 nM, the CC50 [12, 20] was greater than 100000 nM and the GI50 (CAKI-1) was 43 nM. It also gave a CC50 (CAKI-1; [20]) greater than 100000 nM, a GI50 [13] of 503 nM and a CC50 [13, 20] greater than 100000 nM. For the same compound, the GI50 (SR) was 21 nM, the LC50 (concentration giving 50% net cell kill) (SR; read-out: LD50) was greater than 100000 nM and the GI50 (CCRF-CEM) was 37 nM. For the same compound, the LC50 (concentration killing 50% of cells) (CCRF-CEM; read-out: LD50) was greater than 100000 nM, the GI50 (SK-MEL-2) was 27 nM and the CC50 (SK-MEL-2; [20]) was greater than 100000 nM. The GI50 (HT-29) was 214 nM, the LC50 (concentration killing 50% of cells) (HT-29; read-out: LD50) was greater than 100000 nM and the GI50 (KM12) was 35 nM. The LC50 (concentration killing 50% of cells) (KM12; read-out: LD50) was greater than 100000 nM, the GI50 (NCI-H460) was 38 nM and the CC50 (NCI-H460; [20]) was greater than 100000 nM. It also gave a GI50 [14] of 14 nM, a CC50 [14, 20] greater than 100000 nM and a GI50 (ACHN) of 81 nM. It also gave a CC50 (ACHN; [20]) greater than 100000 nM, a GI50 [15] of 68 nM and a CC50 [15, 20] greater than 100000 nM. It also gave a GI50 (A498) of 33 nM, an LC50 (50% net cell kill) (A498; read-out: LD50) greater than 100000 nM and a GI50 (K562) of 26 nM. For the same compound, the CC50 (K562; [20]) was greater than 100000 nM, the GI50 [16] was 41 nM and the LD50 (concentration killing 50% of cells) [16] was greater than 100 µM. The GI50 (NCI-H23) was 65 nM, the LC50 (concentration giving 50% cell kill) (NCI-H23; read-out: LD50) was greater than 100000 nM and the GI50 [17] was 92 nM. For the same compound, the LC50 (concentration killing 50% of cells) ([17]; read-out: LD50) was greater than 100000 nM, the GI50 [18] was 228 nM and the CC50 [18, 20] was greater than 100000 nM. The GI50 [19] was 11 nM and the LC50 (concentration giving 50% net cell kill) ([19]; read-out: LD50) was greater than 100000 nM.
